Screening results: PubChem, Broad Institute
PGC1a acetyl inh: inhibitors of PGC1a acetylation signal, primary screen, cell-based, U2OS, AlphaScreen, inhibitor mode | AlphaScreen anti-acetyl-lysine; with virally co-expressed GCN5 acetyltransferase | 350,000 tested, 0.17% active | inhibition, % at 15.6 µM | AID 651687, 2012;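 active = every replicate shows inhibition of at least 40%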;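 note: 0% = neutral control wells and 100% = positive control wells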
S100A4 inh HTS: inhibitors of S100A4-myosin IIA peptide binding, primary screen, biochemical, fluorescence polarization, TAMRA-MyoIIA peptide | 360,000 tested, 0.14% active | Protein S100-A4 (Homo sapiens), P26447 | AID 652163, 2013 | inhibition, % at 10.7 µM;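 active = mean inhibition of at least 70% across replicates, with every replicate also reaching that level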
Target sequence (P26447 whole entry, looked up): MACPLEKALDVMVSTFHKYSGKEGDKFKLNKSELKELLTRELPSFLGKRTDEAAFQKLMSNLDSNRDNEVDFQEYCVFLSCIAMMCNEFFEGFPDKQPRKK
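assay system = human S100A4 monomer with TAMRA-labelled myosin IIA peptide | also added = labelled myosin peptide probe, 5 nM | incubation = 5 min between mix addition and reading | control set = DMSO and TFP controls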
SIRT5 inh: SIRT5 desuccinylase inhibitors, primary screen, biochemical, fluorescence imaging, single point, set 5 | NAD-dependent protein deacylase sirtuin-5, mitochondrial (Homo sapiens), Q9NXA8 | Purified SirT5, succinyl-peptide AMC, trypsin-coupled fluorescence | inhibition, % at 15 µM | 330,000 tested, 1.1% active | AID 652115, 2013; in the data active = inhibition above about 15%
Target sequence (Q9NXA8 whole entry, looked up): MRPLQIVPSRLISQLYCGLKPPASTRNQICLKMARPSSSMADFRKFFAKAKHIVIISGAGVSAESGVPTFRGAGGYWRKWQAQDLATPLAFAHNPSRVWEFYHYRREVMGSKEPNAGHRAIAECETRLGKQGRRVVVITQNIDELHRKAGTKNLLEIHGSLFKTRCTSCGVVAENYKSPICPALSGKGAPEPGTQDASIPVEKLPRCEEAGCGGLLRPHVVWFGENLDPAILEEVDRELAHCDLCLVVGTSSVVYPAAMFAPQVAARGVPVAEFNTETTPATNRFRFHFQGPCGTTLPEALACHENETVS
Statin myotox sup: suppressors of statin myotoxicity in C2C12 myotubes, primary screen, cell-based, single point, plate reader; 330,000 tested, 0.78% active; rescue of ATP level, % at 7.49 µM; AID 602340, 2012; C2C12 myotubes + simvastatin, ATP luminescence, 48 h; scaled: DMSO 0, geranylgeraniol control 100;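 active = mean ATP rescue above about 67%, or every replicate alone reaching that limit, limit read from the data, passing the limit was not always enough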;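 note: myotubes were challenged with 10 µM simvastatin during compound exposure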
rRNA inh HTS: reduced GFP signal of wild-type E. coli, primary screen, bacterial rRNA inhibitor project, GFP/RFP fluorescence, OD600, single point. AID 720706, 2013. GFP signal change (wild-type ribosome), % (test concentration not listed). 350,000 tested, 1.6% active. E. coli WT GFP vs humanized-ribosome RFP mutants, 24 h; active compounds read low; DMSO median 0, no signal -100;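 active = significant combined selectivity score with lowered wild-type GFP, culture density cut under 30%, mutant RFP and density less affected; inactive = any of these conditions unmet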
Cneo AK release: Cryptococcus neoformans cell lysis inducers, primary screen, AK release luminescence, single concentration; C. neoformans lysis, adenylate kinase release luminescence, 4 h; normalised: neutral wells 0, clomiphene wells 100; lysis activity, % at 15 µM; 360,000 tested, 0.2% active;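 active = mean lysis activity across replicates of at least 80%, whatever share of replicates individually reach that level; inactive = mean lysis activity below 80%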
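Assay system: log-phase C. neoformans yeast / Quantity: yeast cell density of 5 × 10^6 cells/mL / Medium: fresh YPD growth medium / Compound: single dose / Timing: static 4 h at 37 °C with compound, 1 h detection / Measured by: adenylate kinase release luminescence / Read-out: lysis from increased AK signal / Benchmarks: Clomiphene as positive lysis control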
* = called active by the depositor; . = not tested or not shown; ! = a repeat was not active. Sampled rows, rich in hits. Any-hit rate of the full collection: about 3%.

SMILES	PGC1a acetyl inh	S100A4 inh HTS	SIRT5 inh	Statin myotox sup	rRNA inh HTS	Cneo AK release
COC(=O)N(C)C[C@@H]1OCc2cn(nn2)CCCC(=O)N([C@H](C)CO)C[C@H]1C	-1.1	6.2	2.7	1.8	0.9	-1.2
C[C@H]1CN([C@@H](C)CO)C(=O)c2cc(NC(=O)Cc3ccccc3)ccc2O[C@@H]1CN(C)Cc1ccc(Oc2ccccc2)cc1	1.3	-11.0	17.0*	-33.6	0.5	-0.2
C[C@@H]1CN([C@@H](C)CO)C(=O)c2cc(NS(=O)(=O)c3cn(C)cn3)ccc2O[C@@H](C)CCCCO[C@@H]1CN(C)C(=O)NC1CCCCC1	.	13.7	0.9	-15.5	2.2	-0.8
Cc1cc(=O)oc2c3c(cc(OCC(=O)N[C@@H](C)C(=O)O)c12)OC(C)(C)CC3	.	11.9	-39.2	-4.3	2.1	3.4
CCN(c1ccccc1)S(=O)(=O)c1ccc(Cl)c(C(=O)OCC(=O)c2[nH]c(C)c(C(C)=O)c2C)c1	-15.7	-1.1	-4.6	13.8	-13.9	-2.0
CCCOc1ccc(/C=C/C(=O)O)cc1OC	61.6*	-6.1	-5.2	4.5	4.8	0.5
O=C1NC[C@H](CCCCN2C[C@H](Cc3ccccc3)N(CCc3ccc(O)cc3)C(=O)C2=O)N(CC2CCCCC2)C1=O	.	-11.2	.	.	-30.0*	.
COC(=O)C[C@@H]1CC[C@@H]2[C@H](COc3ccc(NC(=O)c4cnccn4)cc3C(=O)N2C)O1	4.1	.	1.0	28.9	4.6	.
Cc1ccc(CS(=O)Cc2ccc(C(=O)NCCc3ccccc3)o2)cc1 (centres undefined)	3.7	-3.8	-1.7	4.6	-22.1*	3.9
O=S(=O)(N[C@@H]1CC[C@@H](CCn2cc(-c3cccnc3)nn2)O[C@H]1CO)c1ccccc1	-1.9	6.8	16.3*	-4.0	-0.4	0.2
O=C1/C(=C/c2cccs2)COc2ccccc21	.	13.4	-0.6	.	-41.2	.
CCCC(=O)N1CC2(CCN(C(=O)C3CCC3)CC2)c2c(n(C)c3cc(OC)ccc23)[C@@H]1CO	0.8	.	.	.	-5.0	.
O=S(=O)(Nc1nccs1)c1ccc(NCc2cc(Br)cc(Br)c2O)cc1	-6.5	11.7	-0.1	0.4	-47.5*	-2.8
COc1cccc(NC(=O)N[C@H]2C=C[C@H](CC(=O)NCc3ccccn3)O[C@H]2CO)c1	3.5	-2.5	-2.9	.	2.7	.
C[C@H](CO)N1C[C@H](C)[C@H](CN(C)Cc2ccc(Oc3ccccc3)cc2)Oc2ccc(NC(=O)c3ccncc3)cc2C1=O	7.1	-14.4	1.4	-18.0	-3.4	-1.6
C[C@@H]1CN([C@H](C)CO)C(=O)c2cc(C3=CCCC3)cnc2O[C@@H]1CN(C)Cc1ccc(F)cc1	.	104.6*	3.0	6.9	2.3	50.1
COc1cccc(NC(=O)N[C@H]2CC[C@H](CC(=O)NCc3ccncn3)O[C@@H]2CO)c1	-3.7	4.2	-11.0	2.2	5.4	-6.4
Cc1noc(C)c1NC(=O)Nc1ccc2c(c1)C(=O)N(C)[C@@H]1CC[C@H](CC(=O)N[C@H]3CCN(Cc4ccccc4)C3)O[C@@H]1CO2	5.9	5.2	1.4	47.2	6.3	100.2*
O=C1c2ccccc2C(=O)N1CCC(c1ccc(F)cc1)c1ccco1 (centres undefined)	-5.2	.	.	76.8*	.	-2.5
CNC[C@H]1Oc2ccc(NC(C)=O)cc2C(=O)N(C)C[C@@H]1C	.	.	.	.	1.4	.
COc1ccc(C(=O)NNC(=S)NC(=O)c2cccc([N+](=O)[O-])c2)cc1	-2.1	4.8	2.8	.	-26.0*	-5.1
Cc1noc(C)c1S(=O)(=O)N(C)C[C@H]1Oc2ccc(NC(=O)NC3CCCCC3)cc2CC(=O)N([C@H](C)CO)C[C@H]1C	2.8	-61.0	0.6	-6.7	0.7	-1.0
COc1ccc(S(=O)(=O)Nc2ccccc2C(=O)NC(C)(C)C)cc1OC	3.6	.	.	123.3*	.	0.1
O=C(CCc1nc(-c2ccccc2)no1)Nc1cccnc1	.	1.6	2.4	27.3	-1.0	0.2
C[C@@H]1CN([C@H](C)CO)S(=O)(=O)c2ccc(C#CC3CCCC3)cc2O[C@H]1CN(C)C(=O)C1CC1	10.5	-5.5	9.3	-64.3	-21.9	10.5
SMILES	PGC1a acetyl inh	S100A4 inh HTS	SIRT5 inh	Statin myotox sup	rRNA inh HTS	Cneo AK release
CN(C)C(=O)C[C@H]1C=C[C@@H](NC(=O)NC2CCCCC2)[C@@H](CO)O1	2.5	-2.9	-2.9	6.1	3.1	-4.3
C[C@@H]1CN([C@H](C)CO)C(=O)CCCn2nncc2CO[C@@H]1CN(C)S(=O)(=O)c1cn(C)cn1	100.7*!	-4.9	-5.2	10.2	13.6	1.5
COc1ccc2nc(N3CCCC(C(=O)NCCCN4CCN(C)CC4)C3)sc2c1 (centres undefined)	70.2*	.	.	7.9	.	0.0
COc1cccc(S(=O)(=O)N2CC[C@@H]3[C@@H](CO)Nc4ccc(C#Cc5ccccc5)cc4[C@@H]32)c1	-0.2	102.8*	6.4	-16.9	1.9	3.6
CCC1(C)Cc2c(C#N)c(SC)nc(N3CCOCC3)c2CO1 (centres undefined)	-5.9	2.0	-2.1	0.4	-39.9*	-0.4
CCOC(=O)/C(C)=N/Nc1nc(-c2ccc(NC(C)=O)cc2)cs1	-4.8	-9.4	4.1	.	-26.9*	0.0
Cc1noc(C)c1NC(=O)Nc1ccc2c(c1)C(=O)N(C)[C@@H]1CC[C@@H](CC(=O)N[C@H]3CCN(Cc4ccccc4)C3)O[C@@H]1CO2	-6.8	-2.3	4.8	-8.2	4.4	4.1
CC(=O)Nc1ccc2nc(NC(=O)C(Cl)(Cl)Cl)sc2c1	.	-1.0	-4.0	.	-37.1*	.
COc1ccc(C(=O)NCc2cc(C(C)C)no2)cc1OC1CCN(C(C)C)CC1	0.7	0.5	-7.4	-5.9	19.6	1.3
C[C@H](NC(=O)C[C@H]1CC[C@H]2[C@@H](COC[C@H](O)CN2C(=O)Nc2cccc(F)c2)O1)c1ccccc1	0.5	5.6	2.5	-12.0	-12.9	-8.1
O=C(NCc1ccncc1)Nc1ccccc1Cl	-5.2	.	.	116.3*	.	19.9
O=C(Nc1ccc(Cl)cc1)N[C@@H]1CC[C@@H](CCn2cc(-c3ccccc3F)nn2)O[C@H]1CO	-24.8	0.3	1.4	-1.7	-1.0	2.2
